Assay results pooled from the literature.
Protocols differ between the studies behind these lines.
Target: SNF-related serine/threonine-protein kinase (SNRK, Homo sapiens, UniProt Q9NRH2)
Residues used in one study (Q9NRH2 1-765): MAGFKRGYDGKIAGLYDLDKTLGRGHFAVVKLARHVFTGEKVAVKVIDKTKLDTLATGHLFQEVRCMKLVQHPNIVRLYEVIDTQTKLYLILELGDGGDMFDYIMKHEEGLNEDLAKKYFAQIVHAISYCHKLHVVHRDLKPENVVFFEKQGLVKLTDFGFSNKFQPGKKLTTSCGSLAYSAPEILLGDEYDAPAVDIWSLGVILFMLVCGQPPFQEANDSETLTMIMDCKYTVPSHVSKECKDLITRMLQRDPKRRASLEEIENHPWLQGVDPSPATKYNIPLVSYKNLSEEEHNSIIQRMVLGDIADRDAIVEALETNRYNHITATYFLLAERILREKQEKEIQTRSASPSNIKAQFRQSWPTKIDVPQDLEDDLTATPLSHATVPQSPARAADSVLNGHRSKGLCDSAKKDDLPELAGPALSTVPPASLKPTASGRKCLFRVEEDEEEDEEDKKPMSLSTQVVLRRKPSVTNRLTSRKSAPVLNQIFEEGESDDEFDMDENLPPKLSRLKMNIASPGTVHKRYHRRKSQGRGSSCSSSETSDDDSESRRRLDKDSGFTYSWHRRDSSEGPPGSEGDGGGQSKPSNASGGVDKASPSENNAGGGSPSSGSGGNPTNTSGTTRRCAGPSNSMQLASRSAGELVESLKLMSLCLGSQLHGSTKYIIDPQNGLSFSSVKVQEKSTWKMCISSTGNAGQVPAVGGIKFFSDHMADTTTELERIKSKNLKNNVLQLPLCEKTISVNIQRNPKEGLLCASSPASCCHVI

Structure (SMILES) | observed | action | method | tested at | quantity | result
Cc1cc(NC(=O)c2cccc3cc(-c4cccc5[nH]nc(N)c45)ccc23)ccc1F | enzyme activity | inhibitor |  | 0.1 µM | activity vs control | 109%
Cc1cnc(NC2CCOCC2)nc1-n1cnc(C(=O)NC(CN)c2cc(F)cc(Cl)c2)c1 (stereo not drawn) | enzyme activity | inhibitor | radiometric | 1 µM | remaining activity | 100%
Nc1ncnc2occ(-c3ccc(NC(=O)Nc4cc(C(F)(F)F)ccc4F)cc3)c12 | cell-free assay | inhibitor |  | 20 µM | remaining signal | 64%
c1ccc(CNc2nc(N3CCOc4ccccc43)nc3c2CCCC3)cc1 | target engagement in cells | inhibitor | chemoproteomics | 20 mM | inhibition | 0.3%
COc1cc(Cl)c(C(=O)N[C@@H](CN[C@H]2CC[C@@H](N)CC2)Cc2ccc(C#N)cc2)cc1-c1ccc(CN[C@H](C)c2ccc(C)cc2)o1 | enzyme activity | inhibitor |  | 1 µM | remaining activity | 104%
CN1CC(Oc2cnc(C#N)cc2-c2ccn3nc(NC(=O)C4CC4)cc3c2)C1 | enzyme activity | inhibitor |  | 1 µM | inhibition | -12%
Cc1ccc(NC(=O)c2ccc(C)c(C(F)(F)F)c2)cc1C#Cc1nn(C2CCC(O)CC2)c2ncnc(N)c12 (stereo not drawn) | cell-free assay |  |  | 10 µM | remaining signal | 92%
O=C(Nc1cnn(-c2csc(C(=O)NC3COC3)c2)c1)Nc1ccccc1Cl | enzyme activity | inhibitor |  | 5 µM | remaining activity | 96.8%
CNC(=O)Nc1ccc2c(c1)CC[C@@]21OC(=O)N(CC(=O)N(Cc2ccc(F)cc2)[C@@H](C)C(F)(F)F)C1=O | cell-free assay |  | competition with immobilised ligand | 1 µM | remaining binding | 96%
Cc1sc(C(=O)NC2COC2)cc1-n1cc(NC(=O)Nc2c(F)cccc2Cl)cn1 | enzyme activity | inhibitor |  | 10 µM | remaining activity | 102%
C[C@@H]1CN(c2cc(-c3nn(C)c4ccc(OC5(C)CC5)cc34)ncn2)C[C@H](C)O1 | cell-free assay |  | competition with immobilised ligand | 1 µM | remaining binding | 92%
COc1cccc2c(NCc3ccccc3)nc(-n3c(N)nc4ccccc43)nc12 | target engagement in cells | inhibitor | chemoproteomics | 20 mM | inhibition | 1.2%
